The values that follow come from ChEMBL document CHEMBL1131203, “Second generation "peptoid" CCK-B receptor antagonists: identification and development of N-(adamantyloxycarbonyl)-alpha-methyl-(R)-tryptophan derivative (CI-1015) with an improved pharmacokinetic profile” (J Med Chem, 1998).

Structures are written as SMILES.

Data set [1] in a line: Pharmacokinetic parameter tmax was evaluated in 10% PEG suspension at a dose of 20 mg/kg orally. Format: ADME, organism-based. Also noted: dose 20 mg/kg, route oral. The conditions noted are these: in vivo, po. In a few lines: (§1)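 Fasted male Wistar rats, groups of 3–4, given a single oral 20 mg/kg dose in the stated vehicle. Heparinized plasma was collected from an implanted jugular-vein cannula at serial times out to 24 h, kept frozen, and assayed by validated HPLC-fluorescence. Cmax, tmax, AUC(0–∞) and terminal t1/2 were obtained by noncompartmental analysis. Values are means (%RSD).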

Data set [2] can be described thus: Pharmacokinetic parameter AUC was evaluated in 10% PEG suspension at a dose of 20 mg/kg orally. It counts as ADME, organism-based. On the set-up: dose 20 mg/kg, route oral. The conditions noted are these: in vivo, po. The method, boiled down:
as §1

The nature of data set [3]: Pharmacokinetic parameter half-life was evaluated in 100% PEG solution at a dose of 20 mg/kg orally. It counts as ADME, organism-based. Also noted: dose 20 mg/kg, route oral. The conditions noted are these: in vivo, po. The method, boiled down: as §1
Data set [4] in a line: Maximum plasma concentration was evaluated in 0.5% methylcellulose suspension at a dose of 20 mg/kg orally. On the set-up: dose 20 mg/kg, route oral. The conditions noted are these: po. It counts as ADME, organism-based. The method, boiled down: as §1
Data set [5] deals with Mus musculus. Put plainly: Concentration in forebrain after 5 min of injection at a concentration of 1 mg/kg, iv in mice. Format: functional. The method, boiled down:
(§2)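 Ex vivo binding: mice were dosed iv with compound or vehicle, given either as saline or as 10% EtOH–60% propylene glycol–30% saline. Forebrains were taken at 5, 10 or 20 min, homogenized in HEPES buffer with bacitracin at pH 7.2, and incubated with 50 pM [125I]BH-CCK8s for 2 h at 22 °C. After filtration, bound radioligand was gamma-counted and read against calibration curves prepared in vehicle tissue. Detection limit was about 1 pmol/forebrain. n = 3–13.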

Data set [6] in a line: Maximum plasma concentration was evaluated in 10% of PEG suspension at a dose of 20 mg/kg orally. Conditions: po. Format: ADME, organism-based. On the set-up: dose 20 mg/kg, route oral. In a few lines: as §1
The test system of data set [7] is Mus musculus. The experiment in a line: Concentration in forebrain after 10 min of injection at a concentration of 1 mg/kg, iv in mice. Format: functional. The method, boiled down:
as §2

Data set [8] can be described thus: Pharmacokinetic parameter Tmax was evaluated in 0.5% methylcellulose suspension. Conditions: in vivo.
The test system of data set [9] is Mus musculus. The experiment in a line: Concentration in forebrain after 20 min of injection at a concentration of 1 mg/kg, iv in mice. It counts as functional. The method, boiled down: as §2
Data set [10] can be described thus: Pharmacokinetic parameter half-life was evaluated in 10% PEG suspension at a dose of 20 mg/kg orally. Format: ADME, organism-based. Also noted: dose 20 mg/kg, route oral. The conditions noted are these: in vivo, po. In a few lines:
as §1

The nature of data set [11]: Pharmacokinetic parameter AUC was evaluated in HP-beta-CD solution at a dose of 20 mg/kg orally. It counts as ADME, organism-based. On the set-up: dose 20 mg/kg, route oral. Conditions: in vivo, po. The method, boiled down:
as §1

The nature of data set [12]: Maximum plasma concentration was evaluated in 100% of PEG solution at a dose of 20 mg/kg orally. Format: ADME, organism-based. On the set-up: dose 20 mg/kg, route oral. The conditions noted are these: po. In a few lines:
as §1

Data set [13] is described as follows: Pharmacokinetic parameter half-life evaluated in HP-beta-CD solution at a dose of 20 mg/kg orally. It counts as ADME, organism-based. On the set-up: dose 20 mg/kg, route oral. The conditions noted are these: in vivo, po. The method, boiled down:
as §1

Data set [14] is described as follows: Pharmacokinetic parameter tmax was evaluated in HP-beta-CD solution at a dose of 20 mg/kg orally. It counts as ADME, organism-based. Also noted: dose 20 mg/kg, route oral. Conditions: in vivo, po. The method, boiled down:
as §1

Data set [15] in a line: Absolute oral bioavailability was evaluated in 10% PEG suspension at a dose of 20 mg/kg orally. It counts as ADME, organism-based. Conditions: eutheria, in vivo. In a few lines:
(§3)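 Fasted male Wistar rats, groups of 3–4, given a single 20 mg/kg dose po or iv in the stated vehicle. Heparinized plasma was drawn from a jugular-vein cannula at serial times out to 24 h and assayed by validated HPLC-fluorescence. Absolute bioavailability is the dose-normalized ratio of AUC after po dosing to AUC after iv dosing.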

A short description of data set [16]: Maximum plasma concentration was evaluated in HP-beta-CD solution at a dose of 20 mg/kg orally. Conditions: po. On the set-up: dose 20 mg/kg, route oral. Format: ADME, organism-based. In a few lines:
as §1

Data set [17] is described as follows: Pharmacokinetic parameter AUC evaluated in 0.5% methylcellulose suspension at a dose of 20 mg/kg orally. Format: ADME, organism-based. On the set-up: dose 20 mg/kg, route oral. The conditions noted are these: in vivo, po. In a few lines:
as §1

The nature of data set [18]: Absolute oral bioavailability was evaluated in 100% PEG solution. Format: ADME, organism-based. Conditions: eutheria, in vivo. In a few lines: as §3
Data set [19] is described as follows: Pharmacokinetic parameter AUC was evaluated in 100% PEG solution at a dose of 20 mg/kg orally. Format: ADME, organism-based. On the set-up: dose 20 mg/kg, route oral. Conditions: in vivo, po. The method, boiled down: as §1
The nature of data set [20]: Pharmacokinetic parameter tmax was evaluated in 100% PEG solution at a dose of 20 mg/kg orally. Format: ADME, organism-based. Also noted: dose 20 mg/kg, route oral. The conditions noted are these: in vivo, po. The method, boiled down: as §1
Data set [21] in a line: Absolute oral bioavailability was evaluated in 0.5% methylcellulose suspentionat a dose of 20 mg/kg orally. It counts as ADME, organism-based. The conditions noted are these: eutheria, in vivo. In a few lines:
as §3

Data set [22] can be described thus: Pharmacokinetic parameter half-life was evaluated in 0.5% methylcellulose suspension at a dose of 20 mg/kg orally. Format: ADME, organism-based. Also noted: dose 20 mg/kg, route oral. The conditions noted are these: in vivo, po. In a few lines:
as §1

The nature of data set [23]: Oral bioavailability (dosed in HP-beta-CD solution) (dose 20 mg/kg p.o.). It counts as ADME, organism-based. The conditions noted are these: eutheria, in vivo. The method, boiled down:
as §3

In data set [24] the target is T1, Cholecystokinin receptor type A (Rattus norvegicus, UniProt P30551).
T1 sequence (P30551 whole entry): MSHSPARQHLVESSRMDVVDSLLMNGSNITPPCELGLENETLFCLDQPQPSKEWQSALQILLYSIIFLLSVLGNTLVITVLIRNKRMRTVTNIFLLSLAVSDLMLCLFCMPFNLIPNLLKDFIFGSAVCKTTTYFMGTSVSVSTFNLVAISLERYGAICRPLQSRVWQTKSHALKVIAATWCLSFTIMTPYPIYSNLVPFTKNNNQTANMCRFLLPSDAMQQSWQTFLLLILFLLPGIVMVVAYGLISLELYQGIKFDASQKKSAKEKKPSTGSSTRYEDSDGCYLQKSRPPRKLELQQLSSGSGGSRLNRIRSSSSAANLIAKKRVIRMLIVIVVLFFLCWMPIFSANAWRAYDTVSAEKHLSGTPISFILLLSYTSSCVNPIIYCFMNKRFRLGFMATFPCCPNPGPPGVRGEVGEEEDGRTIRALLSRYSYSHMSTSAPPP
Put plainly: Inhibitory concentration against radioligand [125I]Bolton-Hunter labeled CCK-8 to cholecystokinin type A receptor in the rat pancreas.

As for `C[C@](Cc1c[nH]c2ccccc12)(NC(=O)OC1C2CC3CC(C2)CC1C3)C(=O)N[C@@H]1CCCC[C@H]1O` (some centres undefined), the time of peak concentration (Tmax) worked out at 3.5 h in data set [1], 3 h in data set [8], 1.8 h in data set [14] and 1 h in data set [20]. The AUC in data set [2] came to 953 ng·h/mL; in [11], 2130 ng·h/mL; in data set [17], 673 ng·h/mL; in data set [19] it was 724 ng·h/mL. Besides, the half-life in data set [3] is 1.3 h; in data set [10] it was 1.1 h; in data set [13], 0.9 h; in data set [22], 1 h. In addition, the Cmax in [4] was 185 ng/mL; in [6] it was 203 ng/mL; in data set [12], 219 ng/mL; in data set [16], 756 ng/mL. Moreover, the figures for the Brain level in the data set on Mus musculus [5], in the data set on Mus musculus [7] and in the data set on Mus musculus [9] were 177 pmol/forebrain, 154 pmol/forebrain and 166 pmol/forebrain, respectively. Besides, the bioavailability came out at 13% in [15], 9.6% in data set [18], 8.9% in [21] and 28% in data set [23]. In data set [24], this molecule had an IC50 of 2900 nM.
